The source made the active and inactive calls. No cut-off for these calls is given here.
Key:
Pseudomonas aeruginosa [1] = assay: Antibacterial activity against tobramycin-pretreated Pseudomonas aeruginosa isolate 380 after 20 hrs by microtiter dilution method; format: functional
Summary of the method: (§1)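 Mueller-Hinton broth microdilution; 2-fold serial dilutions of peptide from 0 to 50 μM incubated 20 h at 37 °C with 50 000 cfu/well from an overnight MHB culture. Bacterial growth read as background-subtracted OD600. MIC recorded as the peptide concentration at which growth is inhibited. P. aeruginosa isolates came from sputum of cystic fibrosis patients with infections persisting after inhaled tobramycin.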

Pseudomonas aeruginosa [2] = assay: Antibacterial activity against Pseudomonas aeruginosa PAO1 measured after 20 hrs by microtiter dilution method; format: functional; conditions: PAO1, 20 h; summary of the method: as §1
[3] = Hemolytic activity in human RBC assessed as hemolysis at 320 to 640 uM measured after 1 hr; format: ADME, cell-based, Erythrocyte; conditions: human red blood cells (erythrocytes), read-out: Activity
Summary of the method: (§2)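 Fresh human erythrocytes washed and resuspended in PBS to a final 4% (v/v). Incubated 1 h at 37 °C with 2-fold serial peptide dilutions from 0 to 640 μM. Supernatant absorbance at 540 nm; PBS taken as 0% and 1% Triton as 100% hemolysis. Standard deviation reported; one-way ANOVA applied.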

Escherichia coli [4] = assay: Binding affinity to Escherichia coli lipid extract liposome membrane at 25 uM by CD spectroscopic analysis; format: cell membranes
Summary of the method: (§3)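 CD spectra of 25 μM peptide in 10 mM Tris, 10 mM NaCl, pH 7.4, with 2 mg/mL E. coli total lipid extract or POPC liposomes, equilibrated overnight. Helicity judged at 222 nm. Average of at least three independent experiments.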

Escherichia coli [5] = assay: Antibacterial activity against Escherichia coli K-12 measured after 20 hrs by microtiter dilution method; format: functional; conditions: K-12, 20 h; summary of the method: as §1
Lipid bilayer [6] = assay: Binding affinity to POPC membrane at 25 uM by CD spectroscopic analysis; format: ADME; summary of the method: as §3
[7] = Stability of the compound assessed as Engyodontium album PMSF-pretreated proteinase K-mediated compound hydrolysis at 20 uM incubated for 10 mins at 70 degC by coomassie blue staining-based NuPAGE analysis; format: ADME; conditions: parengyodontium album, 1 h, in the assay text read “incubated for up to 1 hr at 37 degC” for “incubated for 10 mins at 70 degC”
Summary of the method: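 Reactions stopped with 5 mM PMSF; PMSF-preinhibited enzyme served as control. Samples heated 70 °C for 10 min and run on 12% Bis-Tris gels with Coomassie staining. Band density normalized to T0.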

Pseudomonas aeruginosa [8] = assay: Antibacterial activity against tobramycin-pretreated Pseudomonas aeruginosa isolate 287 measured after 20 hrs by microtiter dilution method; format: functional; summary of the method: as §1
[9] = Hemolytic activity in human RBC assessed as hemolysis at 40 uM measured after 1 hr; format: ADME, cell-based, Erythrocyte; conditions: human red blood cells (erythrocytes), read-out: Activity; summary of the method: as §2
Escherichia coli [10] = assay: Binding affinity to Escherichia coli lipid extract liposome membrane at 10 uM by tryptophan fluorescence method; format: cell membranes
Summary of the method: (§4)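 Peptide at 10 μM in 10 mM Tris, 10 mM NaCl, pH 7.4, with 0.8 mg/mL E. coli total lipid extract or POPC liposomes, equilibrated overnight before recording. Trp excited at 280 nm, emission scanned 300–400 nm. After background subtraction, the wavelength of maximal emission was taken.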

Pseudomonas aeruginosa [11] = assay: Antibacterial activity against tobramycin-pretreated Pseudomonas aeruginosa isolate 214 measured after 20 hrs by microtiter dilution method; format: functional; summary of the method: as §1
Pseudomonas aeruginosa [12] = assay: Antibacterial activity against tobramycin-pretreated Pseudomonas aeruginosa isolate 330 after 20 hrs by microtiter dilution method; format: functional; summary of the method: as §1
Escherichia coli [13] = assay: Binding affinity to Escherichia coli lipid extract liposome membrane at 10 uM by tryptophan fluorescence quenching method; format: cell membranes
Summary of the method: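 Acrylamide quenching of Trp; peptide 10 μM with 0.8 mg/mL E. coli lipid liposomes. Excitation at 295 nm, emission 310–400 nm. Read-out is the Stern–Volmer slope, with larger slopes meaning more quenching. At least two independent experiments, error given as standard deviation.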

Lipid bilayer [14] = assay: Binding affinity to POPC membrane at 10 uM by tryptophan fluorescence method; format: ADME; summary of the method: as §4
Escherichia coli [15] = assay: Induction of terbium(3)-loaded Escherichia coli lipid extract liposome membrane disruption at 10 uM measured after 20 mins by fluorescence assay relative to control; format: cell membranes
Lipid bilayer [16] = assay: Binding affinity to 11,12-BrPC-loaded POPC membrane at 10 uM by tryptophan fluorescence method; format: ADME
Lipid bilayer [17] = assay: Binding affinity to terbium(3)-loaded POPC membrane at 10 uM measured for 10 mins by fluorescence assay relative to control; format: ADME
Summary of the method: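 Tb3+-loaded liposomes, E. coli lipid or POPC, size-exclusion exchanged and diluted to 2.5% (v/v) in dipicolinic acid buffer, stirring. Peptide added at 10 μM. Tb3+ excited at 314 nm, emission at 544 nm recorded for 10 min. Liposome-only signal subtracted, normalized to a 0.1% Triton-lysed control as 100% disruption.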

Row | Substance | MIC (Pseudomonas aeruginosa [1]) [µM] | MIC (Pseudomonas aeruginosa [2]) [µM] | Activity (Escherichia coli [4]) | MIC (Escherichia coli [5]) [µM] | Activity (Lipid bilayer [6]) | Stability [7] | MIC (Pseudomonas aeruginosa [8]) [µM] | Activity (Escherichia coli [10]) | MIC (Pseudomonas aeruginosa [11]) [µM] | MIC (Pseudomonas aeruginosa [12]) [µM] | Activity (Escherichia coli [13]) | Activity (Lipid bilayer [14]) | Activity (Escherichia coli [15]) [%] | Activity (Lipid bilayer [16]) | Activity (Lipid bilayer [17]) [%] | hemolysis at 1 h, up to 640 µM [3] [%] | hemolysis at 1 h, 40 µM [9] [%]
1 | H-KKLKAFLKAWAKLFKAL-NH2 | 1.5 | 3.1 | Active | 1.6 | Active |  | 3.1 |  | 3.1 | 6.3 |  | Active | 40 |  | 25 to 70 | < 1 | 89
2 | H-KKKKKKAAFAAWAAFAA-NH2 | 12.5 | 12.5 | Active | 1.6 | Not Active | Stable | 3.1 | Active | 3.1 | 25 | Active |  | 35 |  |  | < 1 | 0
3 | H-KAAKKFAKAWAKAFKAA-NH2 | > 50 | 50 | Active | 12.5 | Not Active | Unstable | > 50 | Active | > 50 | > 50 | Active |  | 8 |  |  | < 1 | 0
4 | H-KKAKAFAKAWAKAFKAA-NH2 | > 50 | 25 | Active | 12.5 | Not Active | Unstable | 50 | Active | 50 | > 50 |  |  | 80 |  |  | < 1 | 0
5 | H-KKKAAFAKAWAKAFKAA-NH2 | > 50 | 50 | Active | 25 | Not Active | Unstable | > 50 | Active | 50 | > 50 |  |  | 80 |  |  | < 1 | 0
6 | H-KKKKKALFLKLWAAFLA-NH2 | > 50 | 12.5 | Active | 3.1 | Active |  | 6.3 |  | 6.3 | 12.5 |  | Active | 40 |  | 25 to 70 |  | 49

The next lines start with results.

Row | MIC (Pseudomonas aeruginosa [1]) [µM] | MIC (Pseudomonas aeruginosa [2]) [µM] | Activity (Escherichia coli [4]) | MIC (Escherichia coli [5]) [µM] | Activity (Lipid bilayer [6]) | Stability [7] | MIC (Pseudomonas aeruginosa [8]) [µM] | Activity (Escherichia coli [10]) | MIC (Pseudomonas aeruginosa [11]) [µM] | MIC (Pseudomonas aeruginosa [12]) [µM] | Activity (Escherichia coli [13]) | Activity (Lipid bilayer [14]) | Activity (Escherichia coli [15]) [%] | Activity (Lipid bilayer [16]) | Activity (Lipid bilayer [17]) [%] | Substance | hemolysis at 1 h, up to 640 µM [3] [%] | hemolysis at 1 h, 40 µM [9] [%]
7 | 50 | 25 | Active | 6.3 | Not Active | Stable | 50 | Active | 25 | 50 |  |  |  |  |  | H-KKKKKAAFAKAWAAFAA-NH2 | < 1 | 0
8 | > 50 | > 50 | Active | 12.5 | Active |  | 25 |  | 50 | > 50 | Active | Active | 80 | Not Active | 4 to 8 | H-KKKKKKALFALWLAFLA-NH2 |  | 33
9 | 3.1 | 3.1 | Active | 3.1 | Active |  | 3.1 |  | 3.1 | 6.3 |  | Active | 40 |  | 25 to 70 | H-KKKAAFLKLWAKLFKAL-NH2 |  | 100
10 | 50 | 50 | Active | 12.5 | Not Active | Unstable | > 50 | Active | 50 | > 50 |  |  |  |  |  | H-KKKKAAFAKAWAKAFAA-NH2 | < 1 | 0
11 | 6.3 | 3.1 | Active | 1.6 | Active |  | 3.1 |  | 3.1 | 6.3 | inactive | Active | 40 | Active | 25 to 70 | H-KALKKFLKAWAKLFKAL-NH2 | < 1 | 81
12 | > 50 | > 50 | Active | 12.5 | Active |  | > 50 |  | > 50 | > 50 |  | Active | 40 |  | 25 to 70 | H-KKKKAAFLKLWLKLFAA-NH2 |  | 8

— ChEMBL document CHEMBL4364261, “Positive Charge Patterning and Hydrophobicity of Membrane-Active Antimicrobial Peptides as Determinants of Activity, Toxicity, and Pharmacokinetic Stability” (J Med Chem, 2019)
